The source made the active and inactive calls. The calls are words filed in the database; no cut-off is given here.
Legend:
Rattus norvegicus [1] = test: Anticonvulsant activity in Sprague-Dawley rat assessed as protection against maximal electroshock-induced seizures at 30 mg/kg, po after 0.25 hrs; type: functional, organism-based
Method in brief: (§1)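 Sprague-Dawley rats were given 30 mg/kg p.o. in 0.5% methylcellulose. Maximal electroshock was applied at 0.25, 0.5, 1.0, 2.0 and 4 h after dosing. Results are reported as number of rats protected / number tested.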

Rattus norvegicus [2] = test: Neurotoxicity in Sprague-Dawley rat at 30 mg/kg, po after 4 hrs; type: toxicity, organism-based; conditions: in vivo
Method in brief: (§2)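 Sprague-Dawley rats were given 30 mg/kg orally in 0.5% methylcellulose. Neurotoxicity was checked at 0.25, 0.5, 1.0, 2.0 and 4 h after dosing. Results are given as number of rats showing neurotoxicity/number tested.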

Rattus norvegicus [3] = test: Anticonvulsant activity in Sprague-Dawley rat assessed as protection against maximal electroshock-induced seizures at 30 mg/kg, po after 4 hrs; type: functional, organism-based; method in brief: as §1
Rattus norvegicus [4] = test: Anticonvulsant activity in Sprague-Dawley rat assessed as protection against maximal electroshock-induced seizures at 30 mg/kg, po after 1 hr; type: functional, organism-based; method in brief: as §1
Rattus norvegicus [5] = test: Neurotoxicity in Sprague-Dawley rat at 30 mg/kg, po after 0.5 hrs; type: toxicity, organism-based; conditions: in vivo; method in brief: as §2
Rattus norvegicus [6] = test: Neurotoxicity in Sprague-Dawley rat at 30 mg/kg, po after 2 hrs; type: toxicity, organism-based; conditions: in vivo; method in brief: as §2
Rattus norvegicus [7] = test: Neurotoxicity in Sprague-Dawley rat at 30 mg/kg, po after 1 hr; type: toxicity, organism-based; conditions: in vivo; method in brief: as §2
Rattus norvegicus [8] = test: Anticonvulsant activity in Sprague-Dawley rat assessed as protection against maximal electroshock-induced seizures at 30 mg/kg, po after 0.5 hrs; type: functional, organism-based; method in brief: as §1
Mus musculus [9] = test: Anticonvulsant activity in ip dosed albino Carworth Farms No.1 mouse assessed as protection against maximal electroshock-induced seizures after 0.25 hrs; type: functional; conditions: Carworth Farms No.1, ip
Method in brief: (§3)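 Quantitative i.p. evaluation in Carworth Farms No.1 albino mice, with graded doses in 0.5% methylcellulose. MES, scPTZ or 6-Hz (32 mA) seizure tests were run at 0.25 h.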

Mus musculus [10] = test: Anticonvulsant activity in ip dosed albino Carworth Farms No.1 mouse assessed as protection against subcutaneous dosed pentetrazol-induced seizures after 0.25 hrs; type: functional; conditions: Carworth Farms No.1, 0.25 h; method in brief: as §3
[11] = Protection index, ratio of TD50 for neurotoxicity in ip dosed albino Carworth Farms No.1 mouse to ED50 for anticonvulsant activity in ip dosed albino Carworth Farms No.1 mouse assessed as protection against subcutaneous dosed pentetrazol-induced seizures; type: toxicity, organism-based; conditions: in vivo, intraperitoneal, read-out: Ratio TD50/ED50
Method in brief: (§4)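 Graded i.p. doses in 0.5% methylcellulose were given to albino Carworth Farms No.1 mice. ED50 was determined in MES, scPTZ or 6-Hz (32 mA) tests, and TD50 by rotarod. Both were reported with 95% confidence intervals. PI was calculated as TD50/ED50.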

[12] = Hepatotoxicity against human HepG2 cells assessed as cell viability at 100 uM after 24 hrs by MTT assay relative to control
[13] = Hepatotoxicity against human HepG2 cells assessed as cell viability at 10 uM after 24 hrs by MTT assay relative to control; type: toxicity, cell-based; conditions: read-out: Activity
Method in brief: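 HepG2 cells (EMEM, 10% FBS, 37 °C, 5% CO₂) were seeded at 1 × 10⁴ per well and cultured overnight. They were then exposed to increasing compound concentrations for 24 h. MTT reagent was added for 3 h and formazan crystals dissolved before reading. Data are mean ± SD of at least three independent experiments, relative to untreated control.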

[14] = Neurotoxicity in ip dosed albino Carworth Farms No.1 mouse after 0.25 hrs by rotarod test; type: toxicity, organism-based; conditions: in vivo
[15] = Protection index, ratio of TD50 for neurotoxicity in ip dosed albino Carworth Farms No.1 mouse to ED50 for anticonvulsant activity in ip dosed albino Carworth Farms No.1 mouse assessed as protection against maximal electroshock-induced seizures; type: toxicity, organism-based; conditions: in vivo, read-out: Ratio TD50/ED50
Method in brief: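 Graded i.p. doses in 0.5% methylcellulose were given to albino Carworth Farms No.1 mice. ED50 was determined in MES, scPTZ or 6-Hz (32 mA) tests, and TD50 by rotarod. PI was calculated as TD50/ED50.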

[16] = Protection index, ratio of TD50 for neurotoxicity in po dosed Sprague-Dawley rat to ED50 for anticonvulsant activity in po dosed Sprague-Dawley rat assessed as subcutaneous dosed pentetrazol-induced seizures; type: toxicity, organism-based; conditions: in vivo
in vitro [17] = conditions: human, HepG2 cells
in vitro [18] = conditions: human, HepG2 cells; remark: listed apart in the source
Mus musculus [19] = test: Anticonvulsant activity in albino Carworth Farms No.1 mouse assessed as protection against 6-Hz electroshock-induced seizures at 100 mg/kg, ip after 2 hrs; type: functional, organism-based
Method in brief: (§5)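 Carworth Farms No.1 albino mice were dosed i.p. at 100 mg/kg (0.5% methylcellulose solution or suspension). 6-Hz seizures were induced at 32 mA at 0.25, 0.5, 1.0, 2.0 and 4 h after injection. Results are given as animals protected / animals tested.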

Rattus norvegicus [20] = test: Anticonvulsant activity in po dosed Sprague-Dawley rat assessed as protection against maximal electroshock-induced seizures after 0.5 hrs; type: functional
Method in brief: (§6)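 Sprague-Dawley rats received graded oral doses suspended or dissolved in 0.5% methylcellulose. Challenge was maximal electroshock or subcutaneous pentetrazol at the stated time after dosing.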

Rattus norvegicus [21] = test: Anticonvulsant activity in po dosed Sprague-Dawley rat assessed as protection against subcutaneous dosed pentetrazol-induced seizures after 0.5 hrs; type: functional; method in brief: as §6
[22] = Hepatotoxicity against human HepG2 cells assessed as cell viability at 50 uM after 24 hrs by MTT assay relative to control
in vitro [23] = conditions: human, HepG2 cells; remark: listed apart in the source
Mus musculus [24] = test: Anticonvulsant activity in albino Carworth Farms No.1 mouse assessed as protection against 6-Hz electroshock-induced seizures at 100 mg/kg, ip after 0.5 hrs; type: functional, organism-based; method in brief: as §5
HepG2 = test: Cytotoxicity against human HepG2 cells assessed as change in cell morphology after 48 hrs by inverted microscopic analysis; type: cell-based; conditions: hepg2, 48 h
Method in brief: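 HepG2 cells in EMEM with 10% FBS and antibiotics were seeded at 5 × 10⁴ cells/cm². After 24 h the medium was replaced with fresh medium with or without compound. After 48 h, cells were imaged under interference modulation contrast at 37 °C, 5% CO₂.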

[25] = Neurotoxicity in po dosed Sprague-Dawley rat after 0.5 hrs by rotarod test; type: toxicity, organism-based; conditions: in vivo
[26] = Protection index, ratio of TD50 for neurotoxicity in ip dosed albino Carworth Farms No.1 mouse to ED50 for anticonvulsant activity in ip dosed albino Carworth Farms No.1 mouse assessed as protection against 6-Hz electroshock-induced seizures; type: toxicity, organism-based; conditions: in vivo, read-out: Ratio TD50/ED50; method in brief: as §4
Mus musculus [27] = test: Anticonvulsant activity in ip dosed albino Carworth Farms No.1 mouse assessed as protection against 6-Hz electroshock-induced seizures after 0.25 hrs; type: functional; conditions: Carworth Farms No.1, ip; method in brief: as §3
Rattus norvegicus [28] = test: Anticonvulsant activity in po dosed Sprague-Dawley rat assessed as protection against maximal electroshock-induced seizures after 1 hr; type: functional; method in brief: as §6
[29] = Neurotoxicity in po dosed Sprague-Dawley rat after 1 hr by rotarod test; type: toxicity, organism-based; conditions: in vivo
Rattus norvegicus [30] = test: Anticonvulsant activity in po dosed Sprague-Dawley rat assessed as protection against subcutaneous dosed pentetrazol-induced seizures after 1 hr; type: functional; method in brief: as §6

SMILES | Activity (Rattus norvegicus [1]) | Activity (Rattus norvegicus [2]) | Activity (Rattus norvegicus [3]) | Activity (Rattus norvegicus [4]) | Activity (Rattus norvegicus [5]) | Activity (Rattus norvegicus [6]) | Activity (Rattus norvegicus [7]) | Activity (Rattus norvegicus [8]) | ED50 (Mus musculus [9]) [mg/kg] | ED50 (Mus musculus [10]) [mg/kg] | selectivity ratio [11] | viability at 24 h, 100 µM [12] [%] | viability at 24 h, 10 µM [13] [%] | TD50 at 0.25 h [14] [mg/kg] | viability at 24 h, 10 µM (in vitro [17]) [%] | viability at 24 h, 100 µM (in vitro [18]) [%] | Activity (Mus musculus [19]) | viability at 24 h, 50 µM [22] [%] | viability at 24 h, 25 µM (in vitro [23]) [%] | Activity (HepG2) | further results
O=C(/C=C/c1ccccc1)N1CCC(O)CC1 | inactive | Non-toxic | inactive | inactive | Non-toxic | Non-toxic | Non-toxic | inactive | – | – | – | – | – | – | – | – | – | – | – | – | –
CC(O)CNC(=O)/C=C/c1ccccc1 (racemic) | inactive | Non-toxic | inactive | inactive | Non-toxic | Non-toxic | Non-toxic | inactive | 47.1 | 77.1 | 1.8 | 91.9 | 97.3 | 136 | 99 | 85 | inactive | 92.6 | 99 | Non-toxic | selectivity ratio [15]: 2.9; selectivity ratio [16]: > 10.8; ED50 (Rattus norvegicus [20]): 22.8 mg/kg; ED50 (Rattus norvegicus [21]): 46.2 mg/kg; Activity (Mus musculus [24]): Active; TD50 at 0.5 h [25]: > 500 mg/kg
CCC(O)CNC(=O)/C=C/c1ccccc1 (racemic) | Active | Non-toxic | inactive | inactive | Non-toxic | Non-toxic | Non-toxic | – | – | – | – | 85.9 | 94.5 | – | 98 | 89 | inactive | 89.4 | 97 | Non-toxic | ED50 (Rattus norvegicus [20]): 41.5 mg/kg; ED50 (Rattus norvegicus [21]): > 250 mg/kg; TD50 at 0.5 h [25]: > 500 mg/kg
CC(C)C(CO)NC(=O)/C=C/c1ccccc1 (racemic) | inactive | Non-toxic | inactive | inactive | Non-toxic | Non-toxic | Non-toxic | inactive | – | – | – | 82.2 | 95.2 | 190 | 98 | 90 | inactive | 89.1 | 98 | Non-toxic | selectivity ratio [26]: 1.8; ED50 (Mus musculus [27]): 106 mg/kg; Activity (Mus musculus [24]): Active
CC(CO)NC(=O)/C=C/c1ccccc1 (racemic) | inactive | Non-toxic | inactive | inactive | Non-toxic | Non-toxic | Non-toxic | inactive | 86.6 | 110 | 2 | 92.2 | 97.1 | 223 | 98 | 89 | inactive | 95 | 98 | Non-toxic | ED50 (Rattus norvegicus [28]): 31 mg/kg; TD50 at 1 h [29]: > 250 mg/kg; selectivity ratio [15]: 2.6; selectivity ratio [26]: 3.7; ED50 (Mus musculus [27]): 60.9 mg/kg; ED50 (Rattus norvegicus [30]): > 250 mg/kg
